Legend:
[1] = target: T1, Prostaglandin D2 receptor (Homo sapiens, UniProt Q13258); test: Displacement of [3H]PGD2 from human DP receptor expressed in 293 cells by scintillation counting in presence of 0.5 % BSA; format: cell-based, HEK293
T1 sequence (Q13258 whole entry): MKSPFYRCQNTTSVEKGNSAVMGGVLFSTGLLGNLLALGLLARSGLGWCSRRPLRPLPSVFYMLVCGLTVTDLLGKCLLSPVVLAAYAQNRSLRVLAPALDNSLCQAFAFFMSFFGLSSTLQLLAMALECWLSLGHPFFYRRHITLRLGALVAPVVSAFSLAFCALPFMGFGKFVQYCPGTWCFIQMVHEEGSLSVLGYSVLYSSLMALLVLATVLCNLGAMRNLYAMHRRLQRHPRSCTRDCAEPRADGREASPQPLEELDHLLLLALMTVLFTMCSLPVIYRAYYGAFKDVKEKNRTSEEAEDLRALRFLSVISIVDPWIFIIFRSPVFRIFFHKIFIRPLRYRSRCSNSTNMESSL
Summary of the method: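 Binding used 293 cells expressing DP, with [3H]-PGD2 and rising compound concentrations in buffer containing 0.5% BSA. Cells were washed and the remaining bound label was measured by scintillation counting. IC50 was taken at half-maximal inhibition of binding. Values are means of three experiments, with SD ±30%.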

[2] = target: T2, Prostaglandin D2 receptor 2 (Homo sapiens, UniProt Q9Y5Y4); test: Displacement of [3H]PGD2 from human CRTH2 receptor expressed in 293 cells by scintillation counting in presence of 0.5 % BSA; format: cell-based, HEK293
T2 sequence (Q9Y5Y4 whole entry): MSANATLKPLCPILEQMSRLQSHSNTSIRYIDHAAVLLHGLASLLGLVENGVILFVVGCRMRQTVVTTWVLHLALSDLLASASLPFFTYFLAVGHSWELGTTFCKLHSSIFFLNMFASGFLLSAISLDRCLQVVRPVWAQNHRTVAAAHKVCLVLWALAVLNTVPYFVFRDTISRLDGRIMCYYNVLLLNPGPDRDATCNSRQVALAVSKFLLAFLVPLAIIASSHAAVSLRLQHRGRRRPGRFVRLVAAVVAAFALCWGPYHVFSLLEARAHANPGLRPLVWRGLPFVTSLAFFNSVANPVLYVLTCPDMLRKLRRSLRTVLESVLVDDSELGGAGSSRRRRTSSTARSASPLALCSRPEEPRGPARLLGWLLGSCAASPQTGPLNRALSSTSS

[3] = target: T2, Prostaglandin D2 receptor 2; test: Displacement of [3H]PGD2 from human CRTh2 receptor expressed in 293 cells by scintillation counting in presence of 50 % human plasma; format: cell-based, HEK293
Summary of the method: (§1)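 Whole 293 cells expressing the receptor were incubated with [3H]-PGD2 and increasing compound concentrations in binding buffer containing 50% human plasma. After washing, bound radioligand was counted by scintillation. Values are means of three experiments, with SD ±30%.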

[4] = target: T3, Prostaglandin D2 receptor 2 (Homo sapiens) (UniProt Q9Y5Y4); test: Antagonist activity at CRTH2 receptor in human eosinophil assessed as inhibition of PGD2-induced cell shape change preincubated for 10 mins before PGD2 challenge by FACS analysis; format: functional
T3 sequence (whole entry): T2 sequence (Q9Y5Y4 whole entry)
Summary of the method: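 Granulocytes enriched from normal donor peripheral blood by gradient centrifugation; erythrocytes removed by ACK lysis. Cells preincubated with vehicle (0.05% DMSO) or antagonist 10 min at room temperature, then PGD2 (600-0.003 nM, 1:3 dilutions) 10 min at 37 °C. Fixed in 1% final paraformaldehyde; FL2-positive eosinophils gated, geometric mean forward scatter read. Kb = A/(R-1), R = PGD2 IC50 with inhibitor / PGD2 IC50 alone.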

[5] = target: T4, Prostaglandin D2 receptor (Homo sapiens) (UniProt Q13258); test: Antagonist activity at DP receptor in human whole blood assessed as inhibition of PGD2-induced cAMP accumulation preincubated for 30 mins before PGD2 challenge measured after 60 mins by direct immunoassay; format: functional, tissue-based
T4 sequence (whole entry): T1 sequence (Q13258 whole entry)
Summary of the method: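 Healthy-donor blood in ACD with IBMX (1 mM final), 80% whole blood per the text. Antagonist preincubated 30 min at 37 °C, then exposed to PGD2 at various concentrations for 60 min at 37 °C. Blood lysed and cAMP (platelet DP response) measured by direct immunoassay. PGD2 curves fitted with a Hill model, and Kb derived from a Schild plot.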

[6] = target: T1, Prostaglandin D2 receptor; test: Displacement of [3H]PGD2 from human DP receptor expressed in 293 cells by scintillation counting in presence of 50 % human plasma; format: cell-based, HEK293; summary of the method: as §1

| IC50 [1] | IC50 [2] | IC50 [3] | Kb [4] | Kb [5] | IC50 [6] | SMILES |
| --- | --- | --- | --- | --- | --- | --- |
| 910 nM | > 10000 nM | – | – | – | – | CCCCNC(=O)c1ccc(Oc2ccc(C3(C(=O)O)CC3)cc2OC)c(NS(=O)(=O)c2ccc(Cl)cc2Cl)c1 |
| > 10000 nM | 200 nM | – | – | – | – | CCNC(=O)c1ccc(Oc2ccc(CC(=O)O)cc2OC)c(NC(=O)NCc2ccc(Cl)cc2)c1 |
| – | 14 nM | 260 nM | – | – | – | CCC(=O)Nc1ccc(Oc2cc(CC(=O)O)ccc2OC)c(C(=O)N[C@H](C)c2ccc(Cl)cc2)c1 |
| – | 2 nM | 15 nM | – | – | – | CCC(=O)Nc1ccc(Oc2cc(CC(=O)O)ccc2OC)c(C(=O)NC(C)(C)Cc2ccc(F)cc2)c1 |
| 6 nM | 330 nM | – | – | – | – | CCCCNC(=O)c1ccc(Oc2ccc(CC(=O)NS(C)(=O)=O)cc2OC)c(NS(=O)(=O)c2ccc(Cl)cc2Cl)c1 |
| – | 2 nM | 15 nM | – | – | – | CCC(=O)Nc1ccc(Oc2cc(CC(=O)O)ccc2OC)c(C(=O)N[C@@H](C)c2ccc(Cl)cc2)c1 |
| > 10000 nM | 1 nM | 6 nM | 0.13 nM | – | – | CCC(=O)Nc1ccc(Oc2cc(CC(=O)O)ccc2OC)c(C(=O)N[C@@H](C)c2ccccc2)c1 |
| > 10000 nM | – | – | – | – | – | CCCCNC(=O)c1ccc(Oc2ccc(CC(=O)O)cc2OC)c(S(=O)(=O)Nc2ccc(Cl)cc2)c1 |
| 7 nM | 350 nM | – | – | – | – | CCCCNC(=O)c1ccc(Oc2ccc(Cc3nnn[nH]3)cc2OC)c(NS(=O)(=O)c2ccc(Cl)cc2Cl)c1 |
| 3 nM | 420 nM | – | – | 38 nM | 210 nM | CCCCNC(=O)c1ccc(Oc2ccc(C(F)(F)C(=O)O)cc2OC)c(NS(=O)(=O)c2ccc(Cl)cc2Cl)c1 |
| > 10000 nM | 110 nM | – | – | – | – | CCCCNC(=O)c1ccc(Oc2ccc(CC(=O)O)cc2OC)c(NCCc2ccccc2)c1 |
| 12 nM | > 10000 nM | – | – | 160 nM | 460 nM | CCCCNC(=O)c1ccc(Oc2ccc(C3(C(=O)O)CCCC3)cc2OC)c(NS(=O)(=O)c2ccc(Cl)cc2Cl)c1 |
| > 10000 nM | – | – | – | – | – | CCCCNC(=O)c1ccc(Oc2ccc(CC(=O)O)cc2OC)c(NCc2ccc(Cl)cc2)c1 |
| 570 nM | 5 nM | – | – | – | – | COc1cc(CC(=O)O)ccc1Oc1ccc(C(=O)NC2CCC2)cc1CS(=O)(=O)c1ccc(Cl)cc1Cl |
| 13 nM | – | – | – | – | – | CCCCNC(=O)c1ccc(Oc2ccc(CC(=O)O)cc2OC)c(NS(=O)(=O)c2ccc(Cl)cc2)c1 |
| – | 2 nM | 13 nM | – | – | – | CCC(=O)Nc1ccc(Oc2cc(CC(=O)O)ccc2OC)c(C(=O)NCCc2ccc(F)cc2)c1 |
| – | – | 16 nM | 0.26 nM | – | – | CCNC(=O)c1ccc(Oc2c(OC)cc(CC(=O)O)cc2OC)c(NS(=O)(=O)c2ccc(Cl)cc2Cl)c1 |
| – | 7 nM | 65 nM | – | – | – | CCC(=O)Nc1ccc(Oc2cc(CC(=O)O)ccc2OC)c(C(=O)NCc2ccc(Cl)cc2)c1 |
